Experimental data: ChEMBL document CHEMBL3272030, “Synthesis and biological properties of some spin-labeled 9-aminoacridines” (J Med Chem, 1976)

What follows are compounds tested on L1210 (assay: Cytotoxicity against mouse L1210 cells assessed as growth inhibition at 100 ug/ml after 24 hrs). Settings: not given.
Format: functional
Summary of the method: (§1)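 L1210 leukemia cells seeded at 10^5 cells/ml and grown in static culture in RPMI 1630 medium with fetal calf serum. Drug tested at 0.01–100 µg/ml, with 24 h and 48 h exposures. Read-out is percent inhibition of growth. Assays were run in triplicate, and values are the mean of two separate experiments.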
Work on `CC1(C)CC(CNc2c3ccccc3nc3ccccc23)C(C)(C)N1[O]` (stereo not drawn) yielded a growth inhibition (GI) of 48%.

Same assay, conditions: L1210, 24 h, read-out: GI
Work on `COc1cc(NS(C)(=O)=O)ccc1Nc1c2ccccc2nc2ccccc12` [AMSACRINE] yielded an inhibition of growth at 100 µg/mL of 57%.

These compounds were tested on L1210 (assay: Cytotoxicity against mouse L1210 cells assessed as growth inhibition at 100 ug/ml after 48 hrs). Settings: not given.
Format: functional
Summary of the method: as §1
`CC1(C)CC(CNc2c3ccccc3nc3ccccc23)C(C)(C)N1[O]` (stereo not drawn) showed a growth inhibition (GI) of 82%.

Same assay, conditions: L1210, 48 h, read-out: GI
For `COc1cc(NS(C)(=O)=O)ccc1Nc1c2ccccc2nc2ccccc12` [AMSACRINE], the inhibition of growth at 100 µg/mL was 92%.

Each compound was assayed on L1210 (assay: Cytotoxicity against mouse L1210 cells assessed as growth inhibition at 10 ug/ml after 24 hrs). Settings: not given.
Format: functional
Summary of the method: as §1
`CC1(C)CC(CNc2c3ccccc3nc3ccccc23)C(C)(C)N1[O]` (stereo not drawn) showed a growth inhibition (GI) of 46%.

Same assay, conditions: L1210, 24 h, read-out: GI
`COc1cc(NS(C)(=O)=O)ccc1Nc1c2ccccc2nc2ccccc12` [AMSACRINE] was tested, and the inhibition of growth at 10 µg/mL was 50%.

What follows are compounds tested on L1210 (assay: Cytotoxicity against mouse L1210 cells assessed as growth inhibition at 10 ug/ml after 48 hrs). Settings: not given.
Format: functional
Summary of the method: as §1
With `CC1(C)CC(CNc2c3ccccc3nc3ccccc23)C(C)(C)N1[O]` (stereo not drawn) the growth inhibition (GI) was 79%.

Same assay, conditions: L1210, 48 h, read-out: GI
With `COc1cc(NS(C)(=O)=O)ccc1Nc1c2ccccc2nc2ccccc12` [AMSACRINE] the inhibition of growth at 10 µg/mL was 87%.

Each compound was assayed on L1210 (assay: Cytotoxicity against mouse L1210 cells assessed as growth inhibition at 1 ug/ml after 24 hrs). Settings: not given.
Format: functional
Summary of the method: as §1
In the case of `CC1(C)CC(CNc2c3ccccc3nc3ccccc23)C(C)(C)N1[O]` (stereo not drawn), the growth inhibition (GI) is reported as 12%.

Same assay, conditions: L1210, 24 h, read-out: GI
`COc1cc(NS(C)(=O)=O)ccc1Nc1c2ccccc2nc2ccccc12` [AMSACRINE] showed an inhibition of growth at 1 µg/mL of 42%.

These compounds were tested on L1210 (assay: Cytotoxicity against mouse L1210 cells assessed as growth inhibition at 1 ug/ml after 48 hrs). Settings: not given.
Format: functional
Summary of the method: as §1
`CC1(C)CC(CNc2c3ccccc3nc3ccccc23)C(C)(C)N1[O]` (stereo not drawn) was tested, and the growth inhibition (GI) was 29%.

Same assay, conditions: L1210, 48 h, read-out: GI
With `COc1cc(NS(C)(=O)=O)ccc1Nc1c2ccccc2nc2ccccc12` [AMSACRINE] the inhibition of growth at 1 µg/mL was 82%.

What follows are compounds tested on L1210 (assay: Cytotoxicity against mouse L1210 cells assessed as growth inhibition at 0.1 ug/ml after 24 hrs). Settings: not given.
Format: functional
Summary of the method: as §1
`CC1(C)CC(CNc2c3ccccc3nc3ccccc23)C(C)(C)N1[O]` (stereo not drawn) showed a growth inhibition (GI) of 3%.

Same assay, conditions: L1210, 24 h, read-out: GI
For `COc1cc(NS(C)(=O)=O)ccc1Nc1c2ccccc2nc2ccccc12` [AMSACRINE], the inhibition of growth at 0.1 µg/mL was 29%.

The compounds below were run on L1210 (assay: Cytotoxicity against mouse L1210 cells assessed as growth inhibition at 0.1 ug/ml after 48 hrs). Settings: not given.
Format: functional
Summary of the method: as §1
`CC1(C)CC(CNc2c3ccccc3nc3ccccc23)C(C)(C)N1[O]` (stereo not drawn) was tested, and the growth inhibition (GI) was 2%.

Same assay, conditions: L1210, 48 h, read-out: GI
Work on `COc1cc(NS(C)(=O)=O)ccc1Nc1c2ccccc2nc2ccccc12` [AMSACRINE] yielded an inhibition of growth at 0.1 µg/mL of 75%.

Each compound was assayed on L1210 (assay: Cytotoxicity against mouse L1210 cells assessed as growth inhibition at 0.01 ug/ml after 24 hrs). Settings: not given.
Format: functional
Summary of the method: as §1
`CC1(C)CC(CNc2c3ccccc3nc3ccccc23)C(C)(C)N1[O]` (stereo not drawn) gave a growth inhibition (GI) of 0%.

Same assay, conditions: L1210, 24 h, read-out: GI
In the case of `COc1cc(NS(C)(=O)=O)ccc1Nc1c2ccccc2nc2ccccc12` [AMSACRINE], the inhibition of growth at 0.01 µg/mL is reported as 6%.

The compounds below were run on L1210 (assay: Cytotoxicity against mouse L1210 cells assessed as growth inhibition at 0.01 ug/ml after 48 hrs). Settings: not given.
Format: functional
Summary of the method: as §1
`CC1(C)CC(CNc2c3ccccc3nc3ccccc23)C(C)(C)N1[O]` (stereo not drawn) showed a growth inhibition (GI) of 3%.

Same assay, conditions: L1210, 48 h, read-out: GI
For `COc1cc(NS(C)(=O)=O)ccc1Nc1c2ccccc2nc2ccccc12` [AMSACRINE], the inhibition of growth at 0.01 µg/mL was 8%.

The compounds below were run on Calf thymus DNA (assay: Binding affinity to calf thymus DNA assessed as decrease in DNA sedimentation coefficient at 5.2 x 10^-6 M relative to untreated control). Settings: Bos taurus.
Format: nucleic-acid assay
Summary of the method: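 Calf thymus DNA was mixed with compound at 5.2 × 10^-6 M and incubated 30 min at about 22°. Sedimentation was run in an analytical ultracentrifuge at 20°, with UV scanning at 260 nm. Each run included a drug-free DNA control. Sedimentation coefficients were not corrected for density or viscosity.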
For `CC1(C)CC(CNc2c3ccccc3nc3ccccc23)C(C)(C)N1[O]` (stereo not drawn), the Ratio was 1.08.

These compounds were tested on Calf thymus DNA (assay: Binding affinity to calf thymus DNA assessed as decrease in DNA sedimentation coefficient at 20 x 10^-6 M relative to untreated control). Settings: Bos taurus.
Format: nucleic-acid assay
`Nc1ccc2cc3ccc(N)cc3nc2c1` showed a Ratio of 1.13.

Each compound was assayed against T1, Bacterial DNA-directed RNA polymerase (Bacteria) (UniProt P0A8V2+P0A7Z4+P0A8T7+P0A800) (assay: Inhibition of Escherichia coli DNA-primed RNA polymerase activity using [8-14C]ATP at 400 ug/ml by scintillation counting). Settings: not given.
T1 sequence (P0A7Z4 whole entry partner): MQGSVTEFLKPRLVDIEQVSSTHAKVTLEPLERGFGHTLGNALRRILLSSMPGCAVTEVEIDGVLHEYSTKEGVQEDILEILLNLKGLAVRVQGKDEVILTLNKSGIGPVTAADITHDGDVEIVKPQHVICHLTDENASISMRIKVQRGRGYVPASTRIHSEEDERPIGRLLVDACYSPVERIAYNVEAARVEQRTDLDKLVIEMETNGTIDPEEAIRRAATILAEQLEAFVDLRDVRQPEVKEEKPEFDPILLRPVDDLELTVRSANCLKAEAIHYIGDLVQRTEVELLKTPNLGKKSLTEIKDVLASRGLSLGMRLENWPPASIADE
T1 sequence (P0A800 2-91 partner limits assumed): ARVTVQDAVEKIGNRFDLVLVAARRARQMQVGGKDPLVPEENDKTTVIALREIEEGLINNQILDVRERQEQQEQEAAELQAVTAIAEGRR
T1 sequence (P0A8T7 whole entry partner): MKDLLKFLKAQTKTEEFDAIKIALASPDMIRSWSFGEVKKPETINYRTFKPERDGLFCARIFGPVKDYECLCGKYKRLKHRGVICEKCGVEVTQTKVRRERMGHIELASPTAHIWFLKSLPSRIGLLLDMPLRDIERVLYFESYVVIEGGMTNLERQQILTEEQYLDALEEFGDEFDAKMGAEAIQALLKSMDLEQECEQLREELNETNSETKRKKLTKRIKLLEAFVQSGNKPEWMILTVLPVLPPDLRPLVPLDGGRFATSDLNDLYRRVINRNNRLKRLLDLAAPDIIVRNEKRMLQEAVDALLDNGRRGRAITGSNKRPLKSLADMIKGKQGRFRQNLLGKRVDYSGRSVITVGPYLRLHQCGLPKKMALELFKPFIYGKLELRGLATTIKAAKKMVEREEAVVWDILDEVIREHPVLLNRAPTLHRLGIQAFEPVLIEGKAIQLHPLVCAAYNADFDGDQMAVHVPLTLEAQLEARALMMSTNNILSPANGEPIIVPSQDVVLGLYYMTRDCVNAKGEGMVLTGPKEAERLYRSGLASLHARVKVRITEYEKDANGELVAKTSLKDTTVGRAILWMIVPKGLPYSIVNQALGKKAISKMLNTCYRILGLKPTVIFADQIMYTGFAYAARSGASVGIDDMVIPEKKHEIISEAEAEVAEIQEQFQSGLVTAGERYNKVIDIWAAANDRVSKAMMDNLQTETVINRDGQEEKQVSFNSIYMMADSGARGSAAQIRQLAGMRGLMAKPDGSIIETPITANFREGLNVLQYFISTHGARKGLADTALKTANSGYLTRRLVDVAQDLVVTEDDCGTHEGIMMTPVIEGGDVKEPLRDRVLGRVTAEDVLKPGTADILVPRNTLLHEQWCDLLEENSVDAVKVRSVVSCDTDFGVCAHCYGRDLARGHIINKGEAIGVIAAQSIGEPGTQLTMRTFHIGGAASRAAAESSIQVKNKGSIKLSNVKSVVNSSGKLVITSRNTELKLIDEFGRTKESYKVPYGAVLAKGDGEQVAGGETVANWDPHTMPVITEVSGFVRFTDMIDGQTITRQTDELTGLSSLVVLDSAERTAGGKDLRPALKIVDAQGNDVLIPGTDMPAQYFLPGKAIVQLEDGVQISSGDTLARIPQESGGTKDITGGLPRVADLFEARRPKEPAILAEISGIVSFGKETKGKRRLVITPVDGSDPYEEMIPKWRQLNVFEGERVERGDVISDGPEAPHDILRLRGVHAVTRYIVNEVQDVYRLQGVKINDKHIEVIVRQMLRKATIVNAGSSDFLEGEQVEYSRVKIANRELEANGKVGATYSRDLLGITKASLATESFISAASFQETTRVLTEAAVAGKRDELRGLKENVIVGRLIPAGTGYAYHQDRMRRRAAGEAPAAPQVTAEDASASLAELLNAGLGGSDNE
T1 sequence (P0A8V2 whole entry): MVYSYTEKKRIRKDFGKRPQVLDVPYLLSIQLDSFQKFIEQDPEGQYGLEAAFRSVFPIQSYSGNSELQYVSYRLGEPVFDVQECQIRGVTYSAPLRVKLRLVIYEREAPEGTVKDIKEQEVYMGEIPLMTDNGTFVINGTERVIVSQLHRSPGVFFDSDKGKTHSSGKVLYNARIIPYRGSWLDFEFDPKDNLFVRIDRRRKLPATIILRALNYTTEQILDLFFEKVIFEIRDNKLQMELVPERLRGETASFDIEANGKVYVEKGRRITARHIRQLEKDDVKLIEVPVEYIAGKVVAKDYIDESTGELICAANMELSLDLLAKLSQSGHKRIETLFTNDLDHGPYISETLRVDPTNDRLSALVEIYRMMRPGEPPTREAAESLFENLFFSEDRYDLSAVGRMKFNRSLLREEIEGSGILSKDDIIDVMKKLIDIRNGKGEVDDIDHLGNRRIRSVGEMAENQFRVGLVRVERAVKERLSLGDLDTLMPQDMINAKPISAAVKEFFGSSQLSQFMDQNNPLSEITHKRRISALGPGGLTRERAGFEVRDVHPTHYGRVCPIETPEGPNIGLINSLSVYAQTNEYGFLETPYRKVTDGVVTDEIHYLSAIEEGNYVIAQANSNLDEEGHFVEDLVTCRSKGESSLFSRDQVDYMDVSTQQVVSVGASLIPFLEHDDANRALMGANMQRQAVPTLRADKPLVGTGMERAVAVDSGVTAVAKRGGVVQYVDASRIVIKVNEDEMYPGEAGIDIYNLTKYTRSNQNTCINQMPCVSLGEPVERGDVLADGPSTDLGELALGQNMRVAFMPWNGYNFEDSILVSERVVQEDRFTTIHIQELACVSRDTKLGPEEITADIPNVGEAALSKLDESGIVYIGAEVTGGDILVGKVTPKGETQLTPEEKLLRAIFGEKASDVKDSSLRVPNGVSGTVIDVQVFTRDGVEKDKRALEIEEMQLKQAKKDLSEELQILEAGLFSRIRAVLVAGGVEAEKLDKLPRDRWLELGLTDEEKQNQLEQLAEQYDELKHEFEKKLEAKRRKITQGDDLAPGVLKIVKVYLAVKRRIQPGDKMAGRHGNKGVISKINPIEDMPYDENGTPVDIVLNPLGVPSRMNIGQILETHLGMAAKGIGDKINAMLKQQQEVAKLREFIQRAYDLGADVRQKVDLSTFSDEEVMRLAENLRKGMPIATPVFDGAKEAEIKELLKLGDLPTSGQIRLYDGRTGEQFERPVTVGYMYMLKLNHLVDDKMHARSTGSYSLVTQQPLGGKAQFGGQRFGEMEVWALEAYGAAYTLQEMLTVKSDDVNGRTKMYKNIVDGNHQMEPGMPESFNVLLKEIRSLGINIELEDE
Format: protein-complex assay
Parameters: scale not given: the % may be the effect or the level left
Summary of the method: (§2)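 Commercial E. coli RNA polymerase was used, with calf thymus DNA template (3.65 µg) in 0.125 ml containing Tris-HCl pH 8.0, MgCl2, β-mercaptoethanol, CTP/UTP/GTP (0.019 µmol each) and [8-14C]ATP (0.019 µmol). Compound in DMSO was added before the enzyme; controls received DMSO. Mixtures were incubated 10 min at 37°. Acid-insoluble label was collected by filter-disk assay and counted by liquid scintillation.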
In the case of `Nc1c2ccccc2nc2ccccc12`, the Activity is reported as 1.8%. With `CC1(C)CC(CNc2c3ccccc3nc3ccccc23)C(C)(C)N1[O]` (stereo not drawn) the Activity was 10%.

What follows are compounds tested against T1, Bacterial DNA-directed RNA polymerase (Bacteria) (assay: Inhibition of Escherichia coli DNA-primed RNA polymerase activity using [8-14C]ATP at 200 ug/ml by scintillation counting). Settings: not given.
Format: protein-complex assay
Parameters: scale not given: the % may be the effect or the level left
Summary of the method: as §2
Work on `Nc1c2ccccc2nc2ccccc12` yielded an Activity of 4%. `CC1(C)CC(CNc2c3ccccc3nc3ccccc23)C(C)(C)N1[O]` (stereo not drawn) was tested, and the Activity was 22%.

Each compound was assayed against T1, Bacterial DNA-directed RNA polymerase (Bacteria) (assay: Inhibition of Escherichia coli DNA-primed RNA polymerase activity using [8-14C]ATP at 100 ug/ml by scintillation counting). Settings: not given.
Format: protein-complex assay
Parameters: scale not given: the % may be the effect or the level left
Summary of the method: as §2
Compound `Nc1c2ccccc2nc2ccccc12` has an Activity of 31%. `CC1(C)CC(CNc2c3ccccc3nc3ccccc23)C(C)(C)N1[O]` (stereo not drawn) gave an Activity of 45%.

These compounds were tested against T1, Bacterial DNA-directed RNA polymerase (Bacteria) (assay: Inhibition of Escherichia coli DNA-primed RNA polymerase activity using [8-14C]ATP at 50 ug/ml by scintillation counting). Settings: not given.
Format: protein-complex assay
Parameters: scale not given: the % may be the effect or the level left
Summary of the method: as §2
`Nc1c2ccccc2nc2ccccc12` showed an Activity of 31%. Work on `CC1(C)CC(CNc2c3ccccc3nc3ccccc23)C(C)(C)N1[O]` (stereo not drawn) yielded an Activity of 70%.

Each compound was assayed against T1, Bacterial DNA-directed RNA polymerase (Bacteria) (assay: Inhibition of Escherichia coli DNA-primed RNA polymerase activity using [8-14C]ATP at 25 ug/ml by scintillation counting). Settings: not given.
Format: protein-complex assay
Parameters: scale not given: the % may be the effect or the level left
Summary of the method: as §2
`Nc1c2ccccc2nc2ccccc12` gave an Activity of 40%. `CC1(C)CC(CNc2c3ccccc3nc3ccccc23)C(C)(C)N1[O]` (stereo not drawn) gave an Activity of 87%.

These compounds were tested against Bacterial DNA-directed RNA polymerase (Bacteria, UniProt P0A7Z4+P0A800+P0A8T7+P0A8V2) (assay: Inhibition of Escherichia coli DNA-primed RNA polymerase activity using [8-14C]ATP by scintillation counting). Settings: not given.
Format: protein-complex assay
Summary of the method: as §2
Work on `CCN(CC)CCCC(C)Nc1c2ccc(Cl)cc2nc2ccc(OC)cc12` (stereo not drawn) [QUINACRINE] yielded an IC50 of 20 µM.
